The source of these data is ChEMBL document CHEMBL1148789, “Synthesis and biological activities of new checkpoint kinase 1 inhibitors structurally related to granulatimide” (J Med Chem, 2007).

The source made the active and inactive calls. No cut-off for these calls is given here.

For test [1], the target named is T1, Proto-oncogene tyrosine-protein kinase Src (Homo sapiens, UniProt P12931). In words: Inhibition of Src. The procedure, abridged:
(§1)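 Started by adding cosubstrate (40 µM ATP stock with [33P]γ-ATP); 20 min at 30 °C. Stopped with 0.85% orthophosphoric acid, filtered on phosphocellulose, washed, then scintillation counted. Percent inhibition at 10 µM; IC50 reported.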

For test [2], the target named is T2, Serine/threonine-protein kinase Chk1 (Homo sapiens, UniProt O14757).
T2 sequence (O14757 whole entry): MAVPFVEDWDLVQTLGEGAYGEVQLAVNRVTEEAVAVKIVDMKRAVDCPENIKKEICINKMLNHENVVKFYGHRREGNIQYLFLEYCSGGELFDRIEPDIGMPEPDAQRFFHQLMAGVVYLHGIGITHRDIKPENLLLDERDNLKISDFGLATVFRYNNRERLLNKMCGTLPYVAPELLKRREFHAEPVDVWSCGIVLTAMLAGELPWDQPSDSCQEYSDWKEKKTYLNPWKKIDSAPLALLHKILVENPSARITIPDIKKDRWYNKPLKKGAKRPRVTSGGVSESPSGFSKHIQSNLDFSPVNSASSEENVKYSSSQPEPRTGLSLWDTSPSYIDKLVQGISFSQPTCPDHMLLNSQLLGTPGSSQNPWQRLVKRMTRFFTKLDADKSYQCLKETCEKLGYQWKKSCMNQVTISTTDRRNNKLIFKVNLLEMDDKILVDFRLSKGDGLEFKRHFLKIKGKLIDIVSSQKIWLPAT
As to the kind of experiment: Inhibition of human Chk1 expressed in Sf9 cells. The gist of the method: (§2)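 Full-length human Chk1 with an N-terminal GST tag, purified from baculovirus-infected Sf9 cells or purchased. Stopped with orthophosphoric acid and captured on phosphocellulose filters for scintillation counting. Percent inhibition at 10 µM; IC50 from 12 concentrations over 6 logs, duplicate points averaged.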

Test [3] deals with T1, Proto-oncogene tyrosine-protein kinase Src. In words: Inhibition of Src at 10 uM. The procedure, abridged: as §1
Test [4] has as its target T3, Serine/threonine-protein kinase Chk1 (Homo sapiens) (UniProt O14757).
T3 sequence (whole entry): T2 sequence (O14757 whole entry)
As to the kind of experiment: Inhibition of human Chk1 expressed in Sf9 cells at 10 uM. The gist of the method:
as §2

Test [5] relates to HT-29. In words: Antiproliferative activity against human HT29 cells […] by microculture tetrazolium assay. In kind it is functional, cell-based. The gist of the method:
(§3)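 Human HCT116, human HT29 and murine L1210 tumour cells grown in RPMI 1640 with 10% fetal calf serum, 2 mM L-glutamine, penicillin/streptomycin and 10 mM HEPES pH 7.4. Compounds were taken from 10^-2 M DMSO stocks, diluted 1/100 in RPMI, and cells were exposed continuously to graded concentrations for four doubling times. MTT was added for 4 h at 37 °C and the formazan dissolved in DMSO. IC50 is the concentration lowering optical density 50% versus untreated cells.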

Test [6] has as its system HCT-116. In words: Antiproliferative activity against human HCT116 cells […] by microculture tetrazolium assay. In kind it is functional, cell-based. The procedure, abridged: as §3
Test [7] deals with L1210. In words: Antiproliferative activity against mouse L1210 cells after four doubling times by microculture tetrazolium assay.
Test [8] is filed under the species Homo sapiens. As to the kind of experiment: Residual activity of PKA at 1 uM.
The species named for test [9] is Homo sapiens. In words: Residual activity of CDK7/cyclin H at 1 uM.
In test [10] the target is MAP kinase-activated protein kinase 2 (Homo sapiens) (UniProt P49137). In words: Residual activity of MAPKAPK2 at 1 uM.
Test [11] concerns the target Glycogen synthase kinase-3 beta (Homo sapiens) (UniProt P49841). As to the kind of experiment: Inhibition of GSK3-beta at 1 uM; values are per cent of control.
Test [12] has as its target Protein kinase C alpha type (Homo sapiens) (UniProt P17252). In words: Inhibition of PKCalpha at 1 uM; values are per cent of control.
The target in test [13] is Cyclin-dependent kinase 5/CDK5 activator 1 (Homo sapiens) (UniProt Q00535+Q15078). In words: Residual activity of CDK5/p25 at 1 uM.
Test [14] addresses RAF proto-oncogene serine/threonine-protein kinase (Homo sapiens) (UniProt P04049). As to the kind of experiment: Residual activity of cRAF at 1 uM.
Test [15] concerns the target T3, Serine/threonine-protein kinase Chk1 (Homo sapiens). In words: Residual activity of Chk1 at 1 uM.
Test [16] deals with RAC-alpha serine/threonine-protein kinase (Homo sapiens) (UniProt P31749). As to the kind of experiment: Inhibition of PKBalpha at 1 uM; values are per cent of control.
Test [17] concerns the target Casein kinase II subunit alpha (Homo sapiens) (UniProt P68400). In words: Residual activity of CK2 at 1 uM.
Test [18] is filed under the species Homo sapiens. As to the kind of experiment: Residual activity of CDK1/cyclin B at 1 uM.
Test [19] concerns the target Glycogen synthase kinase-3 alpha (Homo sapiens) (UniProt P49840). In words: Inhibition of GSK3-alpha at 1 uM; values are per cent of control.
Test [20] addresses Dual specificity mitogen-activated protein kinase kinase 1 (Homo sapiens) (UniProt Q02750). In words: Residual activity of MEK1 at 1 uM.
Test [21] deals with Mitogen-activated protein kinase 1 (Homo sapiens) (UniProt P28482). As to the kind of experiment: Inhibition of MAPK1 at 1 uM; values are per cent of control.
Test [22] is filed under the species Homo sapiens. As to the kind of experiment: Inhibition of CDK2/cyclin A at 1 uM; values are per cent of control.
In test [23] the target is Casein kinase I isoform delta (Homo sapiens) (UniProt P48730). As to the kind of experiment: Inhibition of CK1delta at 1 uM; values are per cent of control.
The species named for test [24] is Homo sapiens. In words: Residual activity of CaMKII at 1 uM.
The target in test [25] is CDK9/cyclin T1 (Homo sapiens) (UniProt O60563+P50750). As to the kind of experiment: Inhibition of CDK9/cyclin T1 at 1 uM; values are per cent of control.
The target of test [26] is Ribosomal protein S6 kinase beta-1 (Homo sapiens) (UniProt P23443). As to the kind of experiment: Residual activity of p70S6K at 1 uM.
Sequence of Ribosomal protein S6 kinase beta-1 (Homo sapiens) (P23443 whole entry, looked up): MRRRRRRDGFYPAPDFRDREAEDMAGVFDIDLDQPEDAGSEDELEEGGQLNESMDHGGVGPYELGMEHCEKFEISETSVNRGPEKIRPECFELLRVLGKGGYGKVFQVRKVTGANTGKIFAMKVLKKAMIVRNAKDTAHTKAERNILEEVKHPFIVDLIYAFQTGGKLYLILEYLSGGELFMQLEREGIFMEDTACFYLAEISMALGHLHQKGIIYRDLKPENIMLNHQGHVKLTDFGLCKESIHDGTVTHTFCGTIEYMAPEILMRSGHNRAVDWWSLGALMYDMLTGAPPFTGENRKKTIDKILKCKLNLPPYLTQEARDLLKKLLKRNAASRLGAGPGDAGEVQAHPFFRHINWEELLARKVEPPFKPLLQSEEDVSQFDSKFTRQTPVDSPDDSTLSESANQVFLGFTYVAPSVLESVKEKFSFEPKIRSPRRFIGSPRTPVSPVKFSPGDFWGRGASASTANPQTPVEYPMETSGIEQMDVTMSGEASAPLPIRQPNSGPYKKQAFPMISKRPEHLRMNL

T1 sequence (P12931 2-536 limits assumed): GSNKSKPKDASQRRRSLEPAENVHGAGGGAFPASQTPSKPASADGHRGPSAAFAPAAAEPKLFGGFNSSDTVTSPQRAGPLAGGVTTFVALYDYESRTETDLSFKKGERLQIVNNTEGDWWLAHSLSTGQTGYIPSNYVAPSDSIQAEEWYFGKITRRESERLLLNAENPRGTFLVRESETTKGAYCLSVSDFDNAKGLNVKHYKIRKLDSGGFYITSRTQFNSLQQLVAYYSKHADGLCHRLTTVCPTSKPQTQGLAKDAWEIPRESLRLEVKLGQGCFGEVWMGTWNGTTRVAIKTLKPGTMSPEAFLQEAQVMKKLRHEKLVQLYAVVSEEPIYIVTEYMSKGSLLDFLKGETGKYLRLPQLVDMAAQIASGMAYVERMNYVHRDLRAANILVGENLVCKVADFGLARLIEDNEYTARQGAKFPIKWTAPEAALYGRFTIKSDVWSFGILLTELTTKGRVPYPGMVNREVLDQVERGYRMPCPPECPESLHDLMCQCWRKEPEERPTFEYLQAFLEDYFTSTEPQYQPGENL
Sequence of Dual specificity mitogen-activated protein kinase kinase 1 (Homo sapiens) (Q02750 whole entry): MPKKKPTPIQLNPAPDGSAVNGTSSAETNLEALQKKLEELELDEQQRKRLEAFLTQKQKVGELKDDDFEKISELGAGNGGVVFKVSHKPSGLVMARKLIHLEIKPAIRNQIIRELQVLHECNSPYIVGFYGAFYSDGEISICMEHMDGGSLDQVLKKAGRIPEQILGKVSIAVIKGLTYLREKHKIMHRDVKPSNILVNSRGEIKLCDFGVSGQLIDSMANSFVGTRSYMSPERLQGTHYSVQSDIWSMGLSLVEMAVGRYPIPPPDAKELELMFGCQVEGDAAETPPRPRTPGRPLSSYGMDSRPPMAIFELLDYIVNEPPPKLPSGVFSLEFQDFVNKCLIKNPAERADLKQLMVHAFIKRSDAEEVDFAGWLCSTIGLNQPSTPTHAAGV
Sequence of Glycogen synthase kinase-3 alpha (Homo sapiens) (P49840 2-483 limits assumed): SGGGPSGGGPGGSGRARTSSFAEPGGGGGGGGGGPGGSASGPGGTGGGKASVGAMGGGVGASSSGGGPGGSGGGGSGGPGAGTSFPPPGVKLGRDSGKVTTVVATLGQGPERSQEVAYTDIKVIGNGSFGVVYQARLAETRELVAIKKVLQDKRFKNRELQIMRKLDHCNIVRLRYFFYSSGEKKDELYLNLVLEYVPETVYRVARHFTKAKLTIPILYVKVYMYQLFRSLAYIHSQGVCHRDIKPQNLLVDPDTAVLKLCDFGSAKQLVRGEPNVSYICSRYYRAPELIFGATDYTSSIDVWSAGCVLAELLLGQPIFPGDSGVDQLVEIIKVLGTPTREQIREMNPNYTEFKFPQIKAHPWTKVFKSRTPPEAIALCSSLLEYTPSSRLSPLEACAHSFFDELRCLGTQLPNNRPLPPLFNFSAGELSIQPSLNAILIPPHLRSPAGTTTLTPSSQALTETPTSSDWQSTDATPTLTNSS
Sequence of MAP kinase-activated protein kinase 2 (Homo sapiens) (P49137 whole entry, looked up): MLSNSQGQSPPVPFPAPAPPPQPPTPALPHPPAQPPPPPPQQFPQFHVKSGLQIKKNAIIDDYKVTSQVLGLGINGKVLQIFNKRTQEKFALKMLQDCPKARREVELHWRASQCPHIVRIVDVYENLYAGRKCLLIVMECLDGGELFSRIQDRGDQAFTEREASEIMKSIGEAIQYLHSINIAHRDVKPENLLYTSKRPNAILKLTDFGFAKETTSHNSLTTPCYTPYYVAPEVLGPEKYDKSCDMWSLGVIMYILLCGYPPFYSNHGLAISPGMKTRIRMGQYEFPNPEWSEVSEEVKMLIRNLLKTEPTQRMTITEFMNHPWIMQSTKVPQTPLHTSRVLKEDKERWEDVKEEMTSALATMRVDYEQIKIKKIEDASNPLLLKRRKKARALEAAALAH
Sequence of RAC-alpha serine/threonine-protein kinase (Homo sapiens) (P31749 whole entry): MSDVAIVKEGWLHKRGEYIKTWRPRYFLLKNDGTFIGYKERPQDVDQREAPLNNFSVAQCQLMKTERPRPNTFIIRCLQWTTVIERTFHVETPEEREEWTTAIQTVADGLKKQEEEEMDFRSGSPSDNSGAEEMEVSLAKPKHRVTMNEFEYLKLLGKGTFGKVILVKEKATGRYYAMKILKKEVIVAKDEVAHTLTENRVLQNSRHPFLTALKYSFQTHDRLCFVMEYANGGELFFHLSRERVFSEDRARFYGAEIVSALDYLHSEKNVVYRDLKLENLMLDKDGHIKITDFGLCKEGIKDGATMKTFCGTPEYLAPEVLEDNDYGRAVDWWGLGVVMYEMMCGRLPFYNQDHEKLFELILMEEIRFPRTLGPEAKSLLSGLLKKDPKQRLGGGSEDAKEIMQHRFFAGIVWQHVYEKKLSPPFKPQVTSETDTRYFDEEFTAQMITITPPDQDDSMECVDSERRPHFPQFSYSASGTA
Sequence of Cyclin-dependent kinase 5/CDK5 activator 1 (Homo sapiens) (Q00535 whole entry): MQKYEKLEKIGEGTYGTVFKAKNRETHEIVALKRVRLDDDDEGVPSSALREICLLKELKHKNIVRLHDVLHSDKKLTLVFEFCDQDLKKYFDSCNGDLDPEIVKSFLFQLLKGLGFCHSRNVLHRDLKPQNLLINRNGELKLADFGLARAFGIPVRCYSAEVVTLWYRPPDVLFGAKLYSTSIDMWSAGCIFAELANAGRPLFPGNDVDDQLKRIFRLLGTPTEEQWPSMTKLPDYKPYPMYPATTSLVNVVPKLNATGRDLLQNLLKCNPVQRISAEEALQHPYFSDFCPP
Sequence of Cyclin-dependent kinase 5/CDK5 activator 1 (Homo sapiens) (Q15078 99-307 partner limits assumed): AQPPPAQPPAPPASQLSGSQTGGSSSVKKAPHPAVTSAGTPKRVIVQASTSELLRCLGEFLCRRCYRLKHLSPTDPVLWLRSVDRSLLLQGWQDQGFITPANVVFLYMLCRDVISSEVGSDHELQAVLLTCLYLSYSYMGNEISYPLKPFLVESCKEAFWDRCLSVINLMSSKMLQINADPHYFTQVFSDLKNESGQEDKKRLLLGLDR
Sequence of RAF proto-oncogene serine/threonine-protein kinase (Homo sapiens) (P04049 whole entry): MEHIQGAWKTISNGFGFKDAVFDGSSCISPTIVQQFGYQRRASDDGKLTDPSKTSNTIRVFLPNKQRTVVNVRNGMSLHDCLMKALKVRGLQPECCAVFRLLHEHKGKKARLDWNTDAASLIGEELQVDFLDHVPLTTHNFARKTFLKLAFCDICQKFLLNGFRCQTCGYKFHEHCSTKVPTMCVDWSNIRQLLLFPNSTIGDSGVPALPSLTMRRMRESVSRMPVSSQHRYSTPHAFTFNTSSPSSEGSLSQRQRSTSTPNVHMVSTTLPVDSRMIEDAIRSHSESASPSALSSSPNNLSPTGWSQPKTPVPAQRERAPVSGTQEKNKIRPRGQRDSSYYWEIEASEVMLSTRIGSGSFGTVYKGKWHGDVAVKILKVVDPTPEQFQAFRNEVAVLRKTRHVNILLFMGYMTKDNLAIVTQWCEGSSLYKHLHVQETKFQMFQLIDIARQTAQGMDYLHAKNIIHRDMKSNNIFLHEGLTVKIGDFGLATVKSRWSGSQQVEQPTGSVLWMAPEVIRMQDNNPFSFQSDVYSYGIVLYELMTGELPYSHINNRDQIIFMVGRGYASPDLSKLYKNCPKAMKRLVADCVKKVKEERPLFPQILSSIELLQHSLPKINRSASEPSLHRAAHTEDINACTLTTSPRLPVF

In the case of `O=C1NC(=O)c2c1c1[nH]cnc1c1[nH]c3ccccc3c21` [GRANULATIMIDE], the figures for the IC50 in [1] and in test [2] were 0.35 µM and 0.081 µM, respectively. The inhibition in test [3] amounted to 58%.
As for `O=C1NC(=O)c2c1c1c(c3[nH]c4ccccc4c23)C(=O)CCC1`, the inhibition was 15.3% in [4] and 8.5% in test [3]. The results for the IC50 in [5] and in test [6] were 15.5 µM and 1.1 µM, respectively.
As to `O=C1NC(=O)c2c1c1c(O)ccc(O)c1c1[nH]c3ccccc3c21`, the results for the inhibition in [4] and in [3] were 96% and 2.5%, respectively. The compound further came in with an IC50 in test [2] of 0.311 µM.
As to `O=C1NC(=O)c2c1c1c(O)ccc(O)c1c1[nH]c3ccc(O)cc3c21`, the inhibition in test [4] amounted to 94%; in test [3], 83.5%. The IC50 in test [5] stood at 26.4 µM; in test [1], 5.4 µM; in test [2], 0.023 µM; in [6] it was 2.7 µM; in [7], 1.4 µM.
For `Cc1ccc2[nH]c3c4c(O)ccc(O)c4c4c(c3c2c1)C(=O)NC4=O`, the inhibition in test [4] was found to be 99%. Further, the residual activity in test [8] came to 117%; in test [9], 90%; in test [10], 57%; in test [11] it was 60%; in test [12] it was 102%; in test [13], 28%. For the same compound, the residual activity in test [14] was 93%; in [15], 12%; in test [16], 87%; in test [17], 108%; in test [18], 86%; in test [19], 32%. Besides, the residual activity came to 96% in [20]; 95% in test [21]; 69% in test [22]; 100% in [23]; 34% in test [24]; 117% in [25]. Further, the residual activity in [26] came out at 42%. Further, the 50% inhibitory concentration (IC50) in [5] was found to be 3.8 µM; in test [2], 0.161 µM; in test [6], 1.6 µM.
With `Cc1ccc2[nH]c3c4c(=O)ccc(=O)c4c4c(=O)[nH]c(=O)c4c3c2c1`, the inhibition was 86% in test [4] and 52.5% in [3]. The IC50 in test [5] amounted to 20.6 µM; in test [2] it was 0.107 µM; in test [6], 0.7 µM.
Consider `O=c1ccc(=O)c2c1c1[nH]c3ccccc3c1c1c(=O)[nH]c(=O)c21`, for which, in test [4], the inhibition worked out at 86%. The same compound registered an IC50 in test [2] of 0.269 µM.
On to `O=C1CCc2c1c1c(c3c2[nH]c2ccccc23)C(=O)NC1=O`, for which, in test [4], the inhibition amounted to 72%. In addition, the concentration for half-maximal inhibition (IC50) in test [5] was 16.1 µM; in test [2], 0.043 µM; in [6], 9.7 µM; in test [7] it was 58.4 µM. Besides, in [3], the result was inactive.
For the compound `O=c1ccc(=O)c2c1c1[nH]c3ccc(O)cc3c1c1c(=O)[nH]c(=O)c21`, the inhibition was 95% in [4] and 63% in test [3]. Further, the residual activity stood at 103% in test [8]; 87% in test [9]; 73% in [10]; 19% in test [11]; 66% in test [12]; 33% in test [13]. Moreover, the residual activity was found to be 102% in test [14]; 22% in test [15]; 87% in [16]; 92% in test [17]; 85% in test [18]; 3% in test [19]. Moreover, the residual activity came to 98% in test [20]; 77% in test [21]; 62% in [22]; 16% in test [23]; 40% in test [24]; 61% in test [25]. In addition, in test [26], the residual activity amounted to 27%. Besides, the IC50 in test [5] was 50.6 µM; in test [2], 0.027 µM; in test [6], 15.4 µM; in [7] it was 8.4 µM.
In turn, `Cc1ccc2[nH]c3c4c(OS(=O)(=O)O)ccc(O)c4c4c(c3c2c1)C(=O)NC4=O` had an inhibition in test [4] of 70%. For the same compound, the IC50 in test [5] is 50 µM; in [2], 0.893 µM; in test [6], above 40 µM.
With `O=C1NC(=O)c2c1c1c(O)ccc(OS(=O)(=O)O)c1c1[nH]c3ccccc3c21`, in test [4], the inhibition was determined as 62%. Also, the IC50 in test [5] was 46 µM; in test [2] it was 1.79 µM; in [6] it was above 50 µM.
The compound `O=c1[nH]c(=O)c2c1c1[nH]c3ccccc3c1c1c(=O)[nH]c(=O)c21` [BIS-IMIDE A] came in with an inhibition in test [4] of 94.4%. Also, the 50% inhibitory concentration (IC50) in test [2] turned out to be 0.02 µM. Also, the result in test [3] was inactive.
For the compound `CC(C)(C)C(=O)Oc1ccc(O)c2c3c(c4c5ccccc5[nH]c4c12)C(=O)NC3=O`, the inhibition in test [4] was 66%. Besides, the IC50 in test [5] stood at 7.28 µM; in test [2], 3.7 µM; in [6], 8.76 µM.
Consider `O=C1NC(=O)c2c1c1c(O)cccc1c1[nH]c3ccccc3c21`, for which the results for the inhibition in test [4] and in test [3] were 93% and 35%, respectively. The IC50 in test [5] came out at 46.4 µM; in test [2], 0.904 µM; in test [6] it was 17.5 µM.

What is called IC50 is the concentration that gives 50% inhibition. Read a high IC50 as weaker potency in that assay. One may read the inhibition as the share of the control response that was lost under treatment.
